{
  "source": "paper PMC6030392",
  "about": "(Neoplasia (New York, N.Y.), 2018)",
  "key": {"Bcrp1": {"target": "T1, Bcrp1 (Mus musculus, UniProt Q7TMS5)", "T1 sequence (Q7TMS5 1-657)": "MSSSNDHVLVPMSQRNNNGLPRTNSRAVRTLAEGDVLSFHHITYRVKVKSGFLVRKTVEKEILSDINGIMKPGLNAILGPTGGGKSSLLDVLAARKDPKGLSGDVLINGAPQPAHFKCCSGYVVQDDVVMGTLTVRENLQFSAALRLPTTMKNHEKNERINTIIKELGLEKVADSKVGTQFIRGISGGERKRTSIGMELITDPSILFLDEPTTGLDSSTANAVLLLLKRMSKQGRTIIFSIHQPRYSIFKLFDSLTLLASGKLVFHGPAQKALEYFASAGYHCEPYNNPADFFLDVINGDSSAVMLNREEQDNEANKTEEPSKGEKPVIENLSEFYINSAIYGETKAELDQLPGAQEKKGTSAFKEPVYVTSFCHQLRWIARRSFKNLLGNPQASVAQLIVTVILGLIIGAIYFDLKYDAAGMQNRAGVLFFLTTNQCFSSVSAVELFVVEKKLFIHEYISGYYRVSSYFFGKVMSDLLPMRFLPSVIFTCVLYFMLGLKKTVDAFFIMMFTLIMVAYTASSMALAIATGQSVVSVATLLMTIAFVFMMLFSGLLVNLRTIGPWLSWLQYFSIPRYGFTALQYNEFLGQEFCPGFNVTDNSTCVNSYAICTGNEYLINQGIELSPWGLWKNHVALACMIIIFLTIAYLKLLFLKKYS", "assay": "In vitro Transwell transport, MDCKII parent versus Bcrp1 transduced subline", "assay_type": "in vitro ADME", "summary_of_the_method": "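MDCKII parent and Bcrp1-transduced cells were grown 3 days on 3.0 μm polycarbonate Transwell filters (1 × 10⁶ cells/well) in MEM with 10% FBS at 37°C. Test compound (40 μg/ml in OptiMEM) went apical or basolateral. Inhibitor went to both sides, plus a P-gp blocker (5 μM). Sampling was every 30 min to 2 h, with half the donor refreshed each time. Wells leaking >1.5%/h were excluded. Analysis by HPLC.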"}, "[1]": {"details": "dose level of 100 mg/kg; cited from earlier work"}, "[2]": {"details": "cited from earlier work"}, "Mdr1a (P-gp)": {"target": "Mdr1a (P-gp) (Mus musculus, UniProt P21447)", "sequence (P21447 whole entry)": "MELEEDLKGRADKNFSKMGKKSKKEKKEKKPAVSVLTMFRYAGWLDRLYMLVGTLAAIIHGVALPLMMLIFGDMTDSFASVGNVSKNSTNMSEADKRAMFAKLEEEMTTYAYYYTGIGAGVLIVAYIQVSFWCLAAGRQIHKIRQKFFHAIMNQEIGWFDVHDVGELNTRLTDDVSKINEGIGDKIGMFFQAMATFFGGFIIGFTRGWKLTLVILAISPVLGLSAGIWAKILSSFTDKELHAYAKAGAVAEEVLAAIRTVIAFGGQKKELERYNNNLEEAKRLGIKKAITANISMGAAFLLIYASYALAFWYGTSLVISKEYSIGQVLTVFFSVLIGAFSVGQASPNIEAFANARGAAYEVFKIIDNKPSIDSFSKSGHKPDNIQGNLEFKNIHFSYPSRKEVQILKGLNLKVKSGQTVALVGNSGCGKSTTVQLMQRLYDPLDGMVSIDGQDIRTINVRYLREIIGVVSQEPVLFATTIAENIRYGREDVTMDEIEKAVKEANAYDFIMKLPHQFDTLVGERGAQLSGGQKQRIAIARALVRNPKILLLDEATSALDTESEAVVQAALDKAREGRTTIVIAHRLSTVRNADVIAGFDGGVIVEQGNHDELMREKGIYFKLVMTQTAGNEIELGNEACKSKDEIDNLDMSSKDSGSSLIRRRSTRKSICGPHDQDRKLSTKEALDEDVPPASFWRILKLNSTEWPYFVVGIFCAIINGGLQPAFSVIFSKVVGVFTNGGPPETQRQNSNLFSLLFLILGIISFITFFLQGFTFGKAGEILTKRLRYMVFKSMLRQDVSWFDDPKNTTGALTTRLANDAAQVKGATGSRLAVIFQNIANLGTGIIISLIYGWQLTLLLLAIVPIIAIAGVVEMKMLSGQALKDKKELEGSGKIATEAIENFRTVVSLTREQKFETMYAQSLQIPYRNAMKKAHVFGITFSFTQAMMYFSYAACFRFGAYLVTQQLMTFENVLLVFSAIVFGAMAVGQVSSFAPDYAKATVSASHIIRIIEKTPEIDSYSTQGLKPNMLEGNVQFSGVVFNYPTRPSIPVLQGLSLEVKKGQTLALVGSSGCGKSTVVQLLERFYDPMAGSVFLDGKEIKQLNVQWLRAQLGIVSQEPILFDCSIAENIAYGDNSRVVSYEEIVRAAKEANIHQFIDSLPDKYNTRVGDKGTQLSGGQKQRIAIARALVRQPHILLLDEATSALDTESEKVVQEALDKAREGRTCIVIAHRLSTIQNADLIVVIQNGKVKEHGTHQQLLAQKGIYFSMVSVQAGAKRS", "assay": "In vitro Transwell transport, LLC-PK1 parent versus Mdr1a transduced subline", "assay_type": "in vitro ADME, murine", "details": "temozolomide 40 μg/ml; LLC-PK1 vs LLC-Mdr1a"}, "[3]": {"assay": "Stability in culture medium at 37°C", "assay_type": "physicochemical"}, "[4]": {"assay": "Recovery in acceptor compartment of Transwell", "assay_type": "in vitro ADME", "details": "after 30 minutes; transport medium pH 7.4"}, "[5]": {"assay_type": "in vivo, FVB mice", "details": "for AUC 0–7 h, brain: mean ± SE, n ≥ 7", "summary_of_the_method": "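Male FVB mice (WT, Abcg2^−/−, Abcb1a/b^−/−, Abcb1a/b;Abcg2^−/−; 8–15 weeks) got 50 mg/kg i.v. via tail vein. Groups of […] were sampled at 15 min, 1, 2, 4, 7 h by cardiac puncture (K-EDTA plasma, acidified with 1 M HCl). Brains were homogenized in pH 2 phosphate/1% BSA. Extracts (ethyl acetate) were run on HPLC in duplicate. AUC0–7h by linear trapezoidal rule; brain-to-plasma ratio per animal; two-way ANOVA with Bonferroni.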"}, "[6]": {"assay": "Plasma pharmacokinetics of oral temozolomide", "assay_type": "in vivo, mice", "details": "100 mg/kg oral; WT n = 18, Abcb1a/b;Abcg2^−/− n = 19"}, "[7]": {"system": "intracranial Mel57-luc tumors", "assay": "Intracranial Mel57-luc tumor efficacy study", "assay_type": "in vivo, FVB nude mice", "details": "oral 100 mg/kg/day × 5", "summary_of_the_method": "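WT or Abcb1a/b;Abcg2^−/− FVB nude mice received Mel57-luc cells (100,000 cells/2 μl) stereotactically 2 mm lateral, 1 mm anterior to bregma, 3 mm deep. Tumor load was set by bioluminescence before stratification to oral test compound 100 mg/kg/day for 5 days, untreated control, or combination with oral inhibitor 20–30 min earlier. Repeated imaging was expressed relative to the first measurement and log-transformed.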"}, "[8]": {"system": "GSC457 glioblastoma cells", "assay": "Orthotopic GSC457 glioblastoma efficacy study", "assay_type": "in vivo, murine", "details": "oral 100 mg/kg/day × 7"}, "[9]": {"details": "C57BL × DBA/2 F1 mice; cited from earlier work"}, "[10]": {"details": "cited from earlier work", "remark": "listed apart in the source"}, "[11]": {"details": "cited from earlier work", "remark": "listed apart in the source"}, "[12]": {"details": "cited from earlier work", "remark": "listed apart in the source"}, "[13]": {"details": "Abcb1a/b^−/− mice, 50 mg/kg i.v."}},
  "note": "Like-named read-outs stand apart in the source and are kept apart here. Marks after values point to notes of the source that are not given here.",
  "data": [
    {"smiles": "COc1cc2ncnc(Nc3ccc(F)c(Cl)c3)c2cc1OCCCN1CCOCC1", "note": "[gefitinib]", "values": [
      {"measurement": "effect on Bcrp1-mediated transport of temozolomide", "setting": "Bcrp1; inhibitor 10 μM in the medium", "result": "almost completely abrogated"},
      {"measurement": "plasma levels", "setting": "[1]", "result": "about 10 μM"},
      {"measurement": "plasma levels achievable in patients relative to the level after 100 mg/kg", "setting": "[2]", "result": "about 10 fold lower"}
    ]},
    {"smiles": "Cn1nnc2c(C(N)=O)ncn2c1=O", "note": "[temozolomide]", "values": [
      {"measurement": "transport by P-gp", "setting": "Mdr1a (P-gp)", "result": "very limited, if any, evidence for transport by P-gp"},
      {"measurement": "transport by Bcrp1", "setting": "Bcrp1; temozolomide 40 μg/ml, MDCKII vs MDCKII-Bcrp1, zosuquidar 5 μM present", "result": "clear vectorial transport by Bcrp1"},
      {"measurement": "half-life", "setting": "[3]", "result": "~30", "unit": "min"},
      {"measurement": "fraction of the donor concentration recovered in the acceptor compartment", "setting": "[4]", "result": "at least 5%"},
      {"measurement": "increase of brain accumulation compared to WT mice", "setting": "[5]; Abcb1a/b;Abcg2^−/− mice, 50 mg/kg i.v., P < .001", "result": 50, "unit": "%"},
      {"measurement": "AUC 0–7 h, brain", "setting": "[5]; Abcb1a/b;Abcg2^−/− mice, 50 mg/kg i.v.", "result": "57.09 ± 1.32**^/# μg/g.h"},
      {"measurement": "increase of brain accumulation compared to WT mice", "setting": "[5]; [13]", "result": "about 20%"},
      {"measurement": "AUC 0–7 h, brain", "setting": "[5]; [13]", "result": "44.51 ± 1.56", "unit": "µg·h/g"},
      {"measurement": "increase of brain accumulation compared to WT mice", "setting": "[5]; Abcg2^−/− mice, 50 mg/kg i.v.", "result": 20, "unit": "%"},
      {"measurement": "AUC 0–7 h, brain", "setting": "[5]; Abcg2^−/− mice, 50 mg/kg i.v.", "result": "44.78 ± 1.88", "unit": "µg·h/g"},
      {"measurement": "AUC 0–7 h, brain", "setting": "[5]; WT mice, 50 mg/kg i.v.", "result": "36.81 ± 1.11", "unit": "µg·h/g"},
      {"measurement": "increase of brain penetration compared to wild-type controls", "setting": "[5]; combined deletion of Abcb1a/b and Abcg2, P < .001", "result": 1.5, "unit": "fold"},
      {"measurement": "effect of absence of drug transporters on plasma clearance", "setting": "[5]; knockout vs WT mice, 50 mg/kg i.v.", "result": "did not affect the plasma clearance"},
      {"measurement": "plasma AUC in Abcb1a/b;Abcg2^−/− versus WT mice", "setting": "[6]", "result": "not significantly different"},
      {"measurement": "antitumor efficacy against intracranial Mel57 tumors, relative to WT mice", "setting": "[7]; Abcb1a/b;Abcg2^−/− mice", "result": "significantly higher"},
      {"measurement": "antitumor efficacy against intracranial Mel57 tumors", "setting": "[7]; WT mice", "result": "modest efficacy"},
      {"measurement": "tumor growth and survival, Abcb1a/b;Abcg2^−/− compared to WT mice", "setting": "[8]", "result": "significantly slower tumor growth and longer survival"},
      {"measurement": "oral bioavailability", "setting": "[9]", "result": "almost complete"},
      {"measurement": "main dose-limiting toxicity", "setting": "[10]", "result": "bone marrow toxicity"}
    ]},
    {"smiles": "CO[C@@H]1[C@@H](OC(N)=O)[C@@H](O)[C@H](Oc2ccc3c(O)c(NC(=O)c4ccc(O)c(CC=C(C)C)c4)c(=O)oc3c2C)OC1(C)C", "note": "[novobiocin]", "values": [
      {"measurement": "effect on Bcrp1-mediated transport of temozolomide", "setting": "Bcrp1; inhibitor 50 μM in the medium", "result": "not sufficient"}
    ]},
    {"smiles": "Cc1ccc(NC(=O)c2ccc(CN3CCN(C)CC3)cc2)cc1Nc1nccc(-c2cccnc2)n1", "note": "[imatinib]", "values": [
      {"measurement": "oral bioavailability", "setting": "[11]", "result": "> 90", "unit": "%"},
      {"measurement": "brain penetration", "setting": "[12]; significantly enhanced in Abcb1a/b;Abcg2^−/− mice", "result": "poor"}
    ]},
    {"smiles": "C#Cc1cccc(Nc2ncnc3cc(OCCOC)c(OCCOC)cc23)c1", "note": "[erlotinib]", "values": [
      {"measurement": "effect on Bcrp1-mediated transport of temozolomide", "setting": "Bcrp1; inhibitor 10 μM in the medium", "result": "almost completely abrogated"}
    ]},
    {"smiles": "CC(=O)c1c(C)c2cnc(Nc3ccc(N4CCNCC4)cn3)nc2n(C2CCCC2)c1=O", "note": "[palbociclib]", "values": [
      {"measurement": "higher brain penetration in Abcb1a/b^−/− compared to WT controls", "setting": "[12]", "result": "approximately 15 fold"}
    ]},
    {"smiles": "COc1cc2c(cc1OC)CN(CCc1ccc(NC(=O)c3cccc4c(=O)c5cccc(OC)c5[nH]c34)cc1)CC2", "note": "[elacridar]", "values": [
      {"measurement": "effect on Bcrp1-mediated transport of temozolomide", "setting": "Bcrp1; inhibitor 5 μM in the medium", "result": "almost completely abrogated"}
    ]},
    {"smiles": "CC(=O)O[C@H]1C(=O)[C@@]2(C)[C@H]([C@H](OC(=O)c3ccccc3)[C@]3(O)C[C@H](OC(=O)[C@H](O)[C@@H](NC(=O)c4ccccc4)c4ccccc4)C(C)=C1C3(C)C)[C@]1(OC(C)=O)CO[C@@H]1C[C@@H]2O", "note": "[paclitaxel]", "values": [
      {"measurement": "higher brain penetration in Abcb1a/b^−/− compared to WT controls", "setting": "[12]", "result": 5, "unit": "fold"}
    ]}
  ]
}
